Each structure is given as a SMILES string. pIC50: −log10 of the molar value. Active and inactive are the calls of the source. The calls are words filed in the database; no cut-off is given here.

Assay [1] concerns MIA PaCa-2. As to the kind of experiment: Antiproliferative activity against human MIAPaCa2 cells at 20 uM after 72 hrs by MTT assay. Format: functional. To be noted: MIA PaCa-2, 72 h. An outline of the steps: (§1)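 Each cell line in the panel was treated with 20 µM compound, with doxorubicin as reference. Exponentially growing cells were grown at 37 °C in 5% CO2. MTT read-out served as a surrogate of viable cell number, expressed as % inhibition versus an untreated control. Values are mean ± SD of three independent experiments.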
On the technique in general: Formazan colour is commonly taken as a measure of viable cells.

Assay [2] has as its system U2OS. As to the kind of experiment: Antiproliferative activity against human U2OS cells at 20 uM after 72 hrs by MTT assay. Format: functional. The essentials: as §1
In assay [3] the test system is BXPC-3. As to the kind of experiment: Antiproliferative activity against human BxPC3 cells after 72 hrs by MTT assay. Format: functional, cell-based. The conditions noted are these: BXPC-3, 72 h. The essentials: (§2)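 Cells kept in exponential growth at 37 °C in humidified 5% CO2 with 2 mM L-glutamine, mycoplasma-checked. Compounds were applied over a dose range and viability was read by MTT relative to an untreated control. IC50 is the concentration giving a 50% decrease in viability. Values are mean ± SD of three independent experiments.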

The subject of assay [4] is NCI/ADR-RES. As to the kind of experiment: Antiproliferative activity against human NCI/ADR-RES cells at 20 uM after 72 hrs by MTT assay. Format: functional. An outline of the steps: as §1
Assay [5] concerns MIA PaCa-2. The assay can be described thus: Antiproliferative activity against human MIAPaCa2 cells after 72 hrs by MTT assay. Format: functional, cell-based. To be noted: MIA PaCa-2, 72 h. An outline of the steps: as §2
Assay [6] concerns U2OS. The assay can be described thus: Antiproliferative activity against human U2OS cells after 72 hrs by MTT assay. Format: functional, cell-based. An outline of the steps: as §2
Assay [7] relates to LNCaP. The assay can be described thus: Antiproliferative activity against human LNCAP cells at 20 uM after 72 hrs by MTT assay. Format: functional. An outline of the steps: as §1
The test system of assay [8] is OVCAR-8. As to the kind of experiment: Antiproliferative activity against human OVCAR8 cells after 72 hrs by MTT assay. Format: functional, cell-based. To be noted: OVCAR-8, 72 h. An outline of the steps:
as §2

The test system of assay [9] is NCI/ADR-RES. The assay can be described thus: Antiproliferative activity against human NCI/ADR-RES cells at 20 uM after 72 hrs by MTT assay in presence of N-acetylcysteine. Format: functional. An outline of the steps: (§3)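 NCI/ADR-RES cells were pretreated for 2 h with 5 mM N-acetylcysteine or glutathione. Compound at 20 µM was then added for 72 h, with doxorubicin as positive control. Percent inhibition was measured by MTT.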

Assay [10] can be described thus: Antiproliferative activity against human […] cells after 72 hrs by MTT assay. Format: functional, cell-based. The essentials: as §2
Assay [11] is described as follows: Antiproliferative activity against human […] cells at 20 uM after 72 hrs by MTT assay. Format: functional. An outline of the steps:
as §1

Assay [12] deals with NCI/ADR-RES. As to the kind of experiment: Antiproliferative activity against human NCI/ADR-RES cells at 20 uM after 72 hrs by MTT assay in presence of glutathione. Format: functional. The essentials: as §3
The nature of assay [13]: Antiproliferative activity against human Caov3 cells at 20 uM after 72 hrs by MTT assay. Format: functional. To be noted: Caov-3, 72 h. An outline of the steps:
as §1

The nature of assay [14]: Antiproliferative activity against human Caov3 cells after 72 hrs by MTT assay. Format: functional, cell-based. The conditions noted are these: Caov-3, 72 h. The essentials: as §2
The test system of assay [15] is PC-3. The assay can be described thus: Antiproliferative activity against human PC3 cells at 20 uM after 72 hrs by MTT assay. Format: functional. The conditions noted are these: PC-3, 72 h. The essentials: as §1
Assay [16] has as its system OVCAR-8. As to the kind of experiment: Antiproliferative activity against human OVCAR8 cells at 20 uM after 72 hrs by MTT assay. Format: functional. To be noted: OVCAR-8, 72 h. An outline of the steps:
as §1

Assay [17] has as its system PC-3. As to the kind of experiment: Antiproliferative activity against human PC3 cells after 72 hrs by MTT assay. Format: functional, cell-based. The conditions noted are these: PC-3, 72 h. The essentials: as §2
The subject of assay [18] is BXPC-3. As to the kind of experiment: Antiproliferative activity against human BxPC3 cells at 20 uM after 72 hrs by MTT assay. Format: functional. The conditions noted are these: BXPC-3, 72 h. The essentials: as §1
The test system of assay [19] is OVCAR-8. The assay can be described thus: Antiproliferative activity against human OVCAR8 cells at 20 uM after 72 hrs by MTT assay in presence of N-acetylcysteine. Format: functional, cell-based.
In assay [20] the test system is OVCAR-8. The assay can be described thus: Antiproliferative activity against human OVCAR8 cells at 20 uM after 72 hrs by MTT assay in presence of glutathione. Format: functional, cell-based.
In assay [21] the test system is LNCaP. The assay can be described thus: Antiproliferative activity against human LNCAP cells after 72 hrs by MTT assay. Format: functional, cell-based. An outline of the steps:
as §2

Assay [22] relates to DU-145. As to the kind of experiment: Antiproliferative activity against human DU145 cells after 72 hrs by MTT assay. Format: functional, cell-based. The conditions noted are these: DU-145, 72 h. The essentials: as §2
In assay [23] the test system is LNCaP. As to the kind of experiment: Up-regulation of p53 expression in human LNCAP cells at 3 uM after 24 hrs by Western blot analysis. Format: functional, cell-based. An outline of the steps:
(§4)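 LNCaP cells were treated for 24 h, then lysed. Equal protein was run on 12% SDS-PAGE and blotted to PVDF. Membranes were blocked 1 h in 5% skim milk/TBS-0.1% Tween and probed overnight at 4 °C with anti-p53 or anti-caspase-9. A secondary antibody and ECL detection followed, with GAPDH as loading control.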
Background: A western blot detects proteins with antibodies after separation by electrophoresis.

Assay [24] concerns DU-145. The assay can be described thus: Antiproliferative activity against human DU145 cells at 20 uM after 72 hrs by MTT assay. Format: functional. The conditions noted are these: DU-145, 72 h. The essentials:
as §1

The subject of assay [25] is NCI/ADR-RES. As to the kind of experiment: Antiproliferative activity against human NCI/ADR-RES cells after 72 hrs by MTT assay. Format: functional, cell-based. The essentials: as §2
Assay [26] deals with LNCaP. As to the kind of experiment: Increase of cleaved caspase-9 level in human LNCAP cells at 3 uM after 24 hrs by Western blot analysis. Format: functional, cell-based. The essentials: as §4

The inhibition is how much of the control response was suppressed. What is called pIC50 is the IC50 on a negative log10 scale, so that one unit is a factor of ten. Read a low pIC50 as a large IC50. For the compound `COc1cccc2c1C(=O)c1c(O)c3c(c(O)c1C2=O)C[C@@](O)(C(=O)CO)C[C@@H]3O[C@H]1C[C@H](N)[C@H](O)[C@H](C)O1` [DOXORUBICIN], the inhibition at 20 µM turned out to be 88.1% in the assay with MIA PaCa-2 [1]; 90% with U2OS [2]; 41% in the assay with NCI/ADR-RES [4]; 85.8% in the assay on LNCaP [7]; 13% in the assay on NCI/ADR-RES [9]; 83.5% in assay [11]. For the same compound, the inhibition at 20 µM in the assay with NCI/ADR-RES [12] stood at 21%; in [13], 92.6%; in the assay on PC-3 [15] it was 6.9%; with OVCAR-8 [16], 86%; in the assay on BXPC-3 [18], 96.2%; with DU-145 [24], 80.6%. Moreover, the negative-log IC50 (pIC50) with BXPC-3 [3] is 6.40; in the assay with MIA PaCa-2 [5], over 7.00; with U2OS [6] it was 6.52; in the assay on OVCAR-8 [8], 6.22; in assay [10], 5.82; in [14], over 7.00. The pIC50 in the assay with PC-3 [17] is 6.00; in the assay with LNCaP [21] it was 6.70; in the assay with DU-145 [22], 6.70; with NCI/ADR-RES [25] it was under 4.70. Further, the inhibition entry in the assay with OVCAR-8 [19] and in the assay on OVCAR-8 [20] was “Active” throughout. Also, the outcome with LNCaP [23] and in the assay on LNCaP [26] was Active.

`O=C1c2ccccc2C(=O)c2c(OCCOCCO)ccc(OCCOCCO)c21`: the inhibition at 20 µM in the assay with MIA PaCa-2 [1] turned out to be 31.1%; with U2OS [2], 32.4%; in the assay on NCI/ADR-RES [4] it was 46.4%; in the assay on LNCaP [7], 46.9%; in assay [11] it was 44.3%; in assay [13], 7.3%. For the same compound, the inhibition at 20 µM was 10.6% in the assay with PC-3 [15], 3.4% in the assay with OVCAR-8 [16], 23.1% in the assay on BXPC-3 [18] and 10% in the assay on DU-145 [24].

As to `Cc1ccc(S(=O)(=O)Oc2ccc(OCCOCCOCCOCCO)c3c2C(=O)c2ccccc2C3=O)cc1`, the inhibition at 20 µM is 29.5% in the assay with MIA PaCa-2 [1]; 41.9% with U2OS [2]; 1.7% with NCI/ADR-RES [4]; 40.3% with LNCaP [7]; 47.8% in assay [11]; 48.2% in [13]. The inhibition at 20 µM with PC-3 [15] turned out to be 23.7%; in the assay with OVCAR-8 [16] it was 5.5%; in the assay on BXPC-3 [18] it was 11.8%; in the assay on DU-145 [24], 21.6%.

Turning to `Cc1ccc(S(=O)(=O)Oc2ccc(OCCOCCO)c3c2C(=O)c2ccccc2C3=O)cc1`, the inhibition at 20 µM with MIA PaCa-2 [1] turned out to be 35.9%; in the assay on U2OS [2], 43%; in the assay with NCI/ADR-RES [4], 15.3%; with LNCaP [7] it was 26.7%; in [11], 31.4%; in assay [13], 42.7%. The inhibition at 20 µM with PC-3 [15] amounted to 9.9%; in the assay with OVCAR-8 [16] it was 8.5%; in the assay on BXPC-3 [18], 14.5%; in the assay with DU-145 [24], 9%. Also, the inhibition result in the assay with OVCAR-8 [19] and in the assay on OVCAR-8 [20] was “Active” in each case.

(Values after ChEMBL document CHEMBL2440111, “Overcoming doxorubicin-resistance in the NCI/ADR-RES model cancer cell line by novel anthracene-9,10-dione derivatives” (Bioorg Med Chem Lett, 2013).)
